One block for each compound: values may come before it. Active and inactive are the calls of the source. The rule behind the calls is not given here.
Experiments:
[1] = Cytotoxicity against human Hep3B cells after 48 hrs; type: functional, cell-based, Hep 3B2
Outline: (§1)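 MTT viability assay on log-phase cells at 37 °C, exposed to compound or DMSO vehicle for 48 h. MTT (1 mg/mL in PBS) was then added for 2 h, and absorbance was read at 570 nm with 630 nm correction. IC50 is the concentration giving 50% proliferation inhibition. Cells were cultured in 5% CO2: HL-60 in RPMI-1640 with 10% FBS; Hep3B in DMEM/F12 with 10% FBS; Detroit 551 in DMEM with 10% FBS.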

[2] = test system: Detroit 551; test: Cytotoxicity against human Detroit 551 cells after 48 hrs; type: cell-based; conditions: Detroit 551, 48 h; outline: as §1
[3] = test system: HL-60; test: Cytotoxicity against human HL60 cells after 48 hrs; type: functional, cell-based; conditions: HL-60, 48 h; outline: as §1
[4] = test system: NCI-H460; test: Cytotoxicity against human NCI-H460 cells after 48 hrs; type: functional, cell-based; conditions: NCI-H460, 48 h
[5] = molecular target: T1, Tubulin (Homo sapiens) (UniProt P68371+Q9H4B7+P0DPH7+P68366+Q13509+Q71U36+P04350+Q3ZCM7+P07437+P68363+Q9BQE3+Q6PEY2+Q13885+Q9BVA1+Q9BUF5); test: Inhibition of tubulin polymerization in human NCI-H522 cells assessed as beta-tubulin accumulation in cytoskeletal fraction at 100 nM after 24 hrs by Western blot analysis; type: cell-based
Outline: (§2)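 NCI-H522 cells were exposed for 24 h to compound (10, 30 or 100 nM) or DMSO vehicle. They were then lysed 5 min at 37 °C in hypotonic buffer (1 mM MgCl2, 2 mM EGTA, 0.5% NP-40, protease inhibitors, 20 mM Tris-HCl pH 6.8) and centrifuged at 15,000 × g for 10 min at 25 °C. α- and β-tubulin were assessed in the cytoskeletal fraction.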

[6] = molecular target: T1, Tubulin (Homo sapiens); test: Inhibition of tubulin polymerization in human NCI-H522 cells assessed as alpha-tubulin accumulation in cytoskeletal fraction at 100 nM after 24 hrs by Western blot analysis; type: cell-based; outline: as §2
[7] = molecular target: Tubulin (Sus scrofa) (UniProt P02554+P02550); conditions: 1 uM
Chain of Tubulin (Sus scrofa) (P02550 whole entry, looked up): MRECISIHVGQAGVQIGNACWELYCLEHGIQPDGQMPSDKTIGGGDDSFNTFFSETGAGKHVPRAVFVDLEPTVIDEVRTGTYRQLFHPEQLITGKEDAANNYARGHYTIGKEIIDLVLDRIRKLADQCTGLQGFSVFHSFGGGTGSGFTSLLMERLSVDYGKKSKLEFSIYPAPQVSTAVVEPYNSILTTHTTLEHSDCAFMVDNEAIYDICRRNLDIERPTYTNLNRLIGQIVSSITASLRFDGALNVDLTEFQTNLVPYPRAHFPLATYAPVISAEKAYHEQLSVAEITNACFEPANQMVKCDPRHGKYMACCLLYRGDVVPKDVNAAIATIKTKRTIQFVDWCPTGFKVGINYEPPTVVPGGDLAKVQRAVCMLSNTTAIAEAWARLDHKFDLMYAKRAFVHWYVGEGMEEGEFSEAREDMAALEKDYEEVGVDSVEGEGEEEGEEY
Chain of Tubulin (Sus scrofa) (P02554 whole entry, looked up): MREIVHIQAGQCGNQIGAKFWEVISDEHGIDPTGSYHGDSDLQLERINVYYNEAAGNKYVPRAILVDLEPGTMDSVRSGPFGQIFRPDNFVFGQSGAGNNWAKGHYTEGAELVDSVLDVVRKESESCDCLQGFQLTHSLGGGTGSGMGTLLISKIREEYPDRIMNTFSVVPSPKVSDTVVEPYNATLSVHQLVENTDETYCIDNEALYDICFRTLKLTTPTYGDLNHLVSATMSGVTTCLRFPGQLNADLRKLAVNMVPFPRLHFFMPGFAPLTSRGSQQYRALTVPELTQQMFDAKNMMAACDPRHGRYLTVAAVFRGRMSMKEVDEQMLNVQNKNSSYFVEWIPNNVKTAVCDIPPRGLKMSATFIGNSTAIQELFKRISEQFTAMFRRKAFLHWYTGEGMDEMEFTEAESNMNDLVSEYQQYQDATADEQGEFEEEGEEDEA

Structure (SMILES): COc1cc(O)cc(-c2cc(=O)c3cc(N4CCOCC4)ccc3[nH]2)c1
IC50 [1]: 6.03 µM | IC50 [2]: > 100 µM | IC50 [3]: 3.9 µM | IC50 [4]: > 100 µM

Structure (SMILES): CCOc1cc(O)cc(-c2cc(=O)c3cc(N4CCCC4)ccc3[nH]2)c1
IC50 [1]: 0.07 µM | IC50 [2]: 13.2 µM | IC50 [3]: 0.02 µM | IC50 [4]: 0.59 µM

Structure (SMILES): O=c1cc(-c2ccc(O)cc2)[nH]c2cc3c(cc12)OCO3
IC50 [1]: 22.3 µM | IC50 [2]: 41 µM | IC50 [3]: 3.26 µM | IC50 [4]: > 100 µM

Structure (SMILES): O=c1cc(-c2ccccc2O)[nH]c2cc3c(cc12)OCO3
IC50 [1]: 8.04 µM | IC50 [2]: 48.9 µM | IC50 [3]: 7.62 µM | IC50 [4]: 19.1 µM

Structure (SMILES): COc1cccc(-c2cc(O)c3cc4c(cc3n2)OCO4)c1
IC50 [1]: 0.08 µM | IC50 [2]: 4.77 µM | IC50 [3]: 0.08 µM | IC50 [4]: 0.2 µM

Structure (SMILES): O=c1cc(-c2cc(O)cc(O)c2)[nH]c2ccc(N3CCCC3)cc12
IC50 [1]: 1.58 µM | IC50 [2]: > 25 µM | IC50 [3]: 0.34 µM | IC50 [4]: 13.9 µM

Structure (SMILES): CCOc1cc(O)cc(-c2cc(=O)c3cc4c(cc3[nH]2)OCO4)c1
IC50 [1]: 25 µM | IC50 [3]: 0.5 µM | IC50 [4]: > 25 µM

inhibition [5]: Active | inhibition [6]: Active | inhibition [7]: Active
Structure (SMILES): CC[C@]1(O)C[C@H]2CN(CCc3c([nH]c4ccccc34)[C@@](C(=O)OC)(c3cc4c(cc3OC)N(C=O)[C@H]3[C@@](O)(C(=O)OC)[C@H](OC(C)=O)[C@]5(CC)C=CCN6CC[C@]43[C@@H]65)C2)C1

Structure (SMILES): Oc1cccc(-c2cc(O)c3cc4c(cc3n2)OCO4)c1
IC50 [1]: 1.05 µM | IC50 [2]: 21.8 µM | IC50 [3]: 0.25 µM | IC50 [4]: 17 µM

inhibition [5]: Active | inhibition [6]: Active | inhibition [7]: Active
Structure (SMILES): CC[C@]1(O)C[C@@H]2CN(CCc3c([nH]c4ccccc34)[C@@](C(=O)OC)(c3cc4c(cc3OC)N(C)[C@H]3[C@@](O)(C(=O)OC)[C@H](OC(C)=O)[C@]5(CC)C=CCN6CC[C@]43[C@@H]65)C2)C1

Structure (SMILES): COc1cc(O)cc(-c2cc(=O)c3cc4c(cc3[nH]2)OCO4)c1
IC50 [1]: > 50 µM | IC50 [2]: > 50 µM | IC50 [3]: 0.5 µM | IC50 [4]: > 50 µM

Structure (SMILES): O=c1cc(-c2cc(O)cc(O)c2)[nH]c2cc3c(cc12)OCO3
IC50 [1]: > 25 µM | IC50 [3]: 8.71 µM | IC50 [4]: > 25 µM

Structure (SMILES): COc1cc(O)cc(-c2cc(=O)c3cc(N(C)C)ccc3[nH]2)c1
IC50 [1]: 6.15 µM | IC50 [2]: > 50 µM | IC50 [3]: 0.22 µM | IC50 [4]: > 50 µM

Reference: ChEMBL document CHEMBL2417372, “Design, synthesis, and mechanism of action of 2-(3-hydroxy-5-methoxyphenyl)-6-pyrrolidinylquinolin-4-one as a potent anticancer lead” (Bioorg Med Chem Lett, 2013)
